# Bioassay records as filed in PubChem.
# Rows were chosen to be rich in hits. Some 3.1% of all compounds tested hit in one or more screens of this group.
# OX1R antag-1: blocks the human orexin 1 receptor. CHO/OX1R cells, Fluo-8 calcium fluorescence, orexin A. O43613. AID 434989. inhibition, % at 5 µM. 330,000 tested, 0.43% active;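 active means inhibition above its plate's threshold, mean inhibition of all tested compounds on the plate plus 3 SD, cut at about 37% in these data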;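 further: 0% = orexin A challenge wells and 100% = SB-334867-A antagonist wells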
# CHO parental Ca: signal in parental CHO cells, OX1R antagonist counter-screen. AID 463079. 330,000 tested, 0.63% active. parental CHO-K1, ATP-induced calcium, Fluo-8 fluorescence. inhibition, % at 5.6 µM;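 active means inhibition above that plate's mean sample inhibition plus 3 SD, cut at about 26% in these data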;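 further: 0% = ATP-challenged DMSO wells and 100% = DMSO wells without ATP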
#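 Material: parental CHO cells / Compound: single nominal dose of 5.6 µM per compound / Signal: Fluo-8 fluorescence / Replicates: singlicate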
# GPR7 antag: human neuropeptides B/W receptor 1 antagonism. P48145. GPR7-expressing cells, fluorescence antagonist assay. inhibition, % at 4.4 µM. 290,000 tested, 1.1% active; in the data active means inhibition above about 16%, passing the limit was not always enough;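 further: cells stimulated with the agonist NPW; 0% = agonist with vehicle and 100% = vehicle without agonist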
# Target sequence (P48145 whole entry, looked up): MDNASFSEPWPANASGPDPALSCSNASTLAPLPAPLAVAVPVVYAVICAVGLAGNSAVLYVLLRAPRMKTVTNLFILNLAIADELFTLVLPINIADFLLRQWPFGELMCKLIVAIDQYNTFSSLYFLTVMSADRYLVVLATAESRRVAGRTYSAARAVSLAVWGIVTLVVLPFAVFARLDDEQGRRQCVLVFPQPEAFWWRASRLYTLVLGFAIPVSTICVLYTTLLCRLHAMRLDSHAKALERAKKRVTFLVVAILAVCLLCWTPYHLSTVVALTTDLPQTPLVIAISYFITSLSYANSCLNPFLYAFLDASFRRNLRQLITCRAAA
# OX1R antag-2: antagonists of human orexin 1 receptor (OX1R); OX1R-expressing cells, FRET antagonist read-out; inhibition, % at 6.6 µM; 330,000 tested, 1.8% active; in the data active means inhibition mostly above about 38%, no sharp cut-off; inactive means mostly below about 40%;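 further: 0% = agonist challenge alone and 100% = reference antagonist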
# GalR3 antag: blocks the human galanin receptor 3; 360,000 tested, 0.44% active; O60755; HEK293 GalR3-CNG cAMP membrane potential fluorescence; galR3 body fused to GalR1 C-terminus; inhibition, % at 3 µM; AID 651719;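 active means inhibition above the screen-wide average plus 3 SD, cut at about 13% in these data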;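 further: forskolin and galanin both at EC90 stimulate the cells; cAMP rise reported by CNG channel membrane potential dye signal; 0% = forskolin plus galanin with DMSO and 100% = forskolin alone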
# Target sequence (O60755 1-299 limits assumed): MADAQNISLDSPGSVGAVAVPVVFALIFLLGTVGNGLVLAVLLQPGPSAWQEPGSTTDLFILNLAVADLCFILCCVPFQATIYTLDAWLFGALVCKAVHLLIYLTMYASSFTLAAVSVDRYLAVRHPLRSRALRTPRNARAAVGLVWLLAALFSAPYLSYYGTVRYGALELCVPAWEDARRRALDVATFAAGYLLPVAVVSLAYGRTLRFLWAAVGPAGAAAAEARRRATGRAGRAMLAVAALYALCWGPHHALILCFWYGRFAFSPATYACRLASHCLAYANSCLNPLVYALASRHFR
# Active calls of the source: *; / = not tested or not shown.
SMILES,OX1R antag-1,CHO parental Ca,GPR7 antag,OX1R antag-2,GalR3 antag
CCn1c(Cc2cccc3ccccc23)nnc1SCC(=O)Nc1nccs1,22.7,-4.5,9.1,70.8*,-1.5
Cc1ccccc1CSc1nnc(-c2cccs2)n1Cc1ccco1,7.5,-37.0,10.8,69.3*,-7.4
O=C(NCCCN1CCOCC1)c1ccc(/C=C2\Oc3ccccc3N(Cc3ccccc3F)C2=O)cc1,-28.8,-30.2,-10.7,2.0,-8.5
COc1ccc(S(=O)(=O)Nc2cccc(S(=O)(=O)N3CCCCC3)c2)cc1,-4.8,-25.9,/,49.6*,-4.9
CC(=O)N1c2ccc(S(=O)(=O)N3CCC(C(=O)N4CCN(c5cc(Cl)ccc5C)CC4)CC3)cc2CC1C (stereo not drawn),37.6,43.0*,-13.2,10.3,-5.8
O=C1NC[C@H](c2ccccc2)OC(=O)[C@@H](Cc2ccc(F)cc2)C/C=C\C[C@H]1CC(=O)N(CCO)Cc1ccccc1,36.0,-14.6,/,56.2*,-9.2
COc1ccc(C2CC(c3ccc4ccccc4c3)=NN2C(=O)CNC2CCCCC2)cc1 (stereo not drawn),5.2,11.7,17.5,1.7,-7.5
Cc1ccc(C(=O)N(CCc2ccccc2)Cc2ccccc2)cc1S(=O)(=O)N1CCCCC1,1.1,34.9*,/,13.9,-6.2
O=C(NC1CCN(Cc2ccccc2)CC1)C1CCCN(S(=O)(=O)c2cccc3nonc23)C1 (stereo not drawn),-19.2,-18.7,5.0,70.1*,-3.8
CC(C)N(Cc1nc(-c2ccccc2)no1)C(=O)CSc1ccccc1,9.8,-27.4,-17.3,39.3*,-7.5
CCOc1ccc(-c2nc(CSCC(=O)NC3CCN(Cc4ccccc4)CC3)c(C)o2)cc1,/,/,/,/,-6.5
CCOC(=O)c1oc2ccc(S(=O)(=O)n3nc(-c4ccccc4)cc3N)cc2c1C,-6.3,32.3*,-1.9,17.6,2.7
COc1cc(C(=O)NCCNc2nc3cc(C)ccc3cc2C#N)cc(OC)c1OC,-15.9,-16.9,-18.6,54.5*,-7.8
C/C(CCCO)=N/Nc1ccc([N+](=O)[O-])cc1[N+](=O)[O-],15.2,4.1,0.4,43.9*,-4.0
Cc1ccc([N+](=O)[O-])cc1S(=O)(=O)Nc1cccc(S(=O)(=O)Nc2ccccc2C(=O)O)c1,13.4,-2.6,/,-4.2,-6.2
c1ccc(CSc2nnc(-c3cccs3)n2Cc2ccco2)cc1,-18.2,-6.4,7.8,28.8,-5.2
COC(=O)C1=C(C)N(Cc2ccc(Cl)cc2)C(=S)NC1c1cccc(OC)c1 (stereo not drawn),/,/,/,/,-8.1
CCc1cc2cc(C)ccc2nc1SCC(=O)NNC(=O)c1ccco1,-18.9,-14.0,-9.4,47.7*,-9.8
COCCCN1C(=O)c2ccc(C(=O)OCC(=O)NCCc3ccccc3)cc2C1=O,-24.3,-19.2,-5.5,33.0,-5.5
NC(=O)c1nnn(-c2ccc([N+](=O)[O-])cc2)c1-c1ccccc1,-12.8,-2.2,-6.8,43.5*,-3.8
O=Nc1c(O)n(Cc2cccc(Cl)c2)c2ccccc12,6.3,60.7*,-14.3,19.4,0.8
CN(Cc1ccccc1)C(=O)c1csc([C@@H]2O[C@H](CO)[C@@H](O)[C@H]2O)n1,/,/,/,/,-3.1
O=C(N/N=C/c1ccc(Cl)c([N+](=O)[O-])c1)c1cnccn1,-9.8,-11.7,-8.2,56.8*,-2.1
Cc1sc2nc3ccc(N4CCCC4)nn3c(=O)c2c1C,-15.4,0.7,-6.0,48.4*,-2.3
O=C(C[n+]1cccc2ccccc21)c1ccccc1,-4.0,-8.5,-3.9,34.2,7.7
SMILES,OX1R antag-1,CHO parental Ca,GPR7 antag,OX1R antag-2,GalR3 antag
O=C(CN1C(=O)c2ccc([N+](=O)[O-])cc2C1=O)NCC1CCCO1 (stereo not drawn),-7.4,3.3,/,67.5*,-0.7
Nc1[nH]c(C(=O)c2ccccc2)c(-c2ccc(Cl)c(F)c2)c1C(=O)c1c[nH]c2ccccc12,/,/,/,/,-7.2
O=C(CSc1nnc2scc(-c3ccccc3)n12)Nc1nsc(-c2ccccc2)n1,9.2,-26.9,-2.1,72.6*,/
O=C(O)CC(c1ccccc1)c1ccc2c(c1)OCO2 (stereo not drawn),/,/,/,/,-8.4
O=C(C(=O)N1CCC(CNS(=O)(=O)c2ccc(F)cc2)CC1)c1cc2ccccc2o1,/,/,/,/,-3.3
CC(C)Cn1c(N)c(C(=O)COC(=O)c2ccc(O)cc2)c(=O)n(C)c1=O,-10.9,1.5,1.6,17.7,-7.1
COc1cccc(OCC(=O)Nc2cc(Cl)ccc2Oc2ccccc2)c1,-15.8,39.6*,-5.7,19.3,-6.4
COc1ccc(/C=C/c2nc(-c3ccccc3)cc(=O)[nH]2)cc1,-5.7,-24.7,-18.7,56.4,-1.4
Cc1nnc(SCC(=O)N2CCc3ccccc32)s1,-0.5,-12.0,15.7*,2.6,-0.2
CCCc1cc(C(=O)Nc2cccc(C(C)=O)c2)no1,-17.2,-5.4,-8.1,22.5,/
COC(=O)CCN(Cc1cccc(OC)c1OC)S(=O)(=O)c1ccccc1Br,/,/,/,/,-6.7
Cc1ccc2[nH]c(=O)c(CN(C(=O)c3cccc([N+](=O)[O-])c3)C(C)C)cc2c1,5.1,-15.5,-5.0,51.4*,-0.3
CCn1c(CNC(=O)COc2ccc(C(C)C)cc2)nnc1SCC(=O)Nc1ccccc1,-16.0,-23.9,-16.1,14.1,-0.6
Cc1ccc(S(=O)(=O)N2CCCCCC2)cc1C(=O)NCc1ccccn1,-14.3,-6.1,0.5,14.9,-5.7
O=C(O)c1ccc(S(=O)(=O)N2CCC(NC(=O)C3CCCCC3)CC2)cc1,-6.5,3.1,-4.9,12.2,-8.3
Cc1c(C(=O)O)cccc1-c1ccc(/C=C2/NC(=O)N(c3ccccc3)C2=O)o1,-17.6,2.4,-3.4,24.4,-4.4
CSC1=NC(=O)/C(=C/c2ccc(SC)cc2)S1,-17.7,-11.2,-10.5,39.1*,3.2
OC(c1ccc(-c2ccccc2)cc1)c1ncc(-c2ccc(C(F)(F)F)cc2)[nH]1 (stereo not drawn),/,/,/,/,-5.1
Cc1ccc(-c2nc3cccnc3s2)cc1NS(=O)(=O)c1cccs1,-13.6,-14.3,-20.9,40.6*,/
CC(C)(C)c1nnc(N/N=C/c2cc(Br)ccc2O)n(N)c1=O,8.6,-4.9,-8.7,13.8,-11.2
O=C(OC(c1ccccc1)c1nccc2ccccc12)c1cc([N+](=O)[O-])cc([N+](=O)[O-])c1 (stereo not drawn),-45.3,-30.3,-1.5,62.2*,-6.0
CC[C@@]1(C(=O)OC)N[C@H](CN(C)C(=O)Nc2ccc(C(F)(F)F)cc2)[C@@H]2C(=O)N(C)C(=O)[C@@H]21,-32.2,-14.2,/,1.8,-6.5
